As a reminder, the IC50 is the concentration needed to halve the response being measured.

We go through 18 compounds from ChEMBL document CHEMBL1134593, “Acyclic and cyclopropyl analogues of adenosine bisphosphate antagonists of the P2Y1 receptor: structure-activity relationships and receptor docking” (J Med Chem, 2001).

One test deals with P2Y purinoceptor 1 (Meleagris gallopavo, UniProt P49652). As to the kind of experiment: Inhibitory concentration against P2Y1 receptor in turkey erythrocyte membranes. The class given is cell membranes. A digest of the protocol:
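Turkey erythrocytes labeled 18–24 h at 37 °C with 2-[3H]myo-inositol in inositol-free DMEM, then lysed hypotonically (5 mM sodium phosphate pH 7.4, 5 mM MgCl2, 1 mM EGTA) to give ghosts. Phospholipase C assayed in Hepes pH 7.0 buffer with 1 μM GTPγS, antagonist and 30 nM 2-MeSADP, 5 min at 30 °C. Total [3H]inositol phosphates quantified by anion exchange.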

The target in test [1] is P2Y purinoceptor 1 (Meleagris gallopavo) (UniProt P49652). As to the kind of experiment: In vitro antagonist activity against turkey P2Y1 receptor, expressed as percent of maximal inhibition at 100 uM. On the set-up: scale not given: the % may be the effect or the level left. The class given is functional.
Sequence of P2Y purinoceptor 1 (Meleagris gallopavo) (P49652 whole entry): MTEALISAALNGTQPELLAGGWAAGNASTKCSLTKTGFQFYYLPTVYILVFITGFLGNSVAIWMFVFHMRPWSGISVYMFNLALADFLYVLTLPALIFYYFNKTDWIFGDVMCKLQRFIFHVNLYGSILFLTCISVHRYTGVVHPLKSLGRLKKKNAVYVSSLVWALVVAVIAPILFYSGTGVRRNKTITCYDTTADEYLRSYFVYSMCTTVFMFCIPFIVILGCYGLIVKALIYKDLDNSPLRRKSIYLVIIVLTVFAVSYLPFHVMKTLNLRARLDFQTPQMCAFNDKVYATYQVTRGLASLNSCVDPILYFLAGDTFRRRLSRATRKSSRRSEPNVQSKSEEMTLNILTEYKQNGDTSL

The structures appear in SMILES notation.

Sequence of P2Y purinoceptor 1 (P49652 whole entry): as above

Compound `CNc1nc(Cl)nc2c1ncn2CC1[C@H](COP(=O)(O)O)[C@H]1COP(=O)(O)O` (stereo partly specified) showed an IC50 on P2Y purinoceptor 1 of 2.7 µM. Also, the Activity in test [1] stood at 100%.
The corresponding values for `CNc1nc(Cl)nc2c1ncn2CC(COP(=O)(O)O)COP(=O)(OC)OC` (stereo unspecified) are 31 µM and 78%.
As to `CNc1nc(Cl)nc2c1ncn2CC=C(COP(=O)(O)O)COP(=O)(O)O`, the IC50 at P2Y purinoceptor 1 turned out to be 2.1 µM. This compound also returned an Activity in test [1] of 100%.
As for `CNc1nc(Cl)nc2c1ncn2C(COP(=O)(O)O)COP(=O)(O)O`, inhibition against P2Y purinoceptor 1 was half-maximal at 4.56 µM (IC50). The same compound came in with an Activity in test [1] of 100%.
For the compound `CNc1nc(Cl)nc2c1ncn2CC(COP(=O)(O)O)COP(=O)(O)O`, the IC50 at P2Y purinoceptor 1 was 0.48 µM. Besides, the Activity in test [1] worked out at 100%.
The corresponding values for `CNc1nc(Cl)nc2c1ncn2CC(CCOP(=O)(O)O)CCOP(=O)(O)O` are 2.04 µM and 100%.
In the case of `CNc1nc(Cl)nc2c1ncn2CCC(COP(=O)(O)O)COP(=O)(O)O`, the concentration for half-maximal inhibition (IC50) against P2Y purinoceptor 1 stood at 0.84 µM. The compound further registered an Activity in test [1] of 99%.
`CNc1nc(Cl)nc2c1ncn2C[C@H]1[C@H](COP(=O)(O)O)[C@@H]1COP(=O)(O)O` yielded an IC50 against P2Y purinoceptor 1 of 1.74 µM. This compound also yielded an Activity in test [1] of 100%.
Compound `CNc1nc(Cl)nc2c1ncn2CC(COC(C)=O)COP(=O)(O)O` (stereo unspecified) registered an IC50 at P2Y purinoceptor 1 of 37.6 µM. Further, in test [1], the Activity amounted to 65%.
The corresponding values for `CNc1nc(Cl)nc2c1ncn2C[C@H](COP(=O)(O)O)OP(=O)(O)O` are 7.86 µM and 100%.
`CNc1nc(Cl)nc2c1ncn2CC(COP(=O)(O)O)COP(=O)(O)OP(=O)(O)O` (stereo unspecified): the IC50 at P2Y purinoceptor 1 was 0.23 µM. The Activity in test [1] is 100%.
In the case of `CNc1nc(Cl)nc2c1ncn2C1CC1(COP(=O)(O)O)COP(=O)(O)O` (stereo unspecified), the IC50 on P2Y purinoceptor 1 amounted to 2.36 µM. Besides, the Activity in test [1] worked out at 100%.
The like results for `CNc1ncnc2c1ncn2CC(COP(=O)(O)O)COP(=O)(O)O` were, in that order, 1.09 µM and 100%.
The like results for `CNc1nc(Cl)nc2c1ncn2C[C@@H]1[C@H](COP(=O)(O)O)[C@@H]1COP(=O)(O)O` were, in that order, 2.17 µM and 100%.
The corresponding values for `CNc1nc(Cl)nc2c1ncn2CC1CC1(COP(=O)(O)O)COP(=O)(O)O` (stereo unspecified) are 1.9 µM and 100%.
Turning to `CNc1ncnc2c1ncn2CCC(COP(=O)(O)O)COP(=O)(O)O`, 1.6 µM corresponded to half-maximal inhibition at P2Y purinoceptor 1 (IC50). The same compound came in with an Activity in test [1] of 100%.
The like results for `CNc1nc(Cl)nc2c1ncn2C[C@@H](COP(=O)(O)O)OP(=O)(O)O` were, in that order, 1.47 µM and 100%.
The corresponding values for `CNc1nc(Cl)nc2c1ncn2CC(CO)COP(=O)(O)O` (stereo unspecified) are 22.6 µM and 68%.
